Screening results (PubChem BioAssay)
NR2E3 ag-1: NR2E3 agonists in two-hybrid cells, primary screen, cell-based, luminescence, CHO-S, Gal4-NCOR/VP16-NR2E3; luciferase; inhibition of corepressor binding, % at 3.98 µM; hit rate 0.35% among 360,000; AID 602229, 2012;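 active = inhibition above the mean of all tested compounds plus 3 SD, cut at about 70% in these data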;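 also: 0% = DMSO with NR2E3 transfected cells and 100% = cells lacking NR2E3 construct; higher means lower luciferase signal from less NR2E3 corepressor binding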
NR2E3 ag-2: inhibitors of NR2E3-RetCOR corepressor binding, primary screen, NR2E3 agonist project, biochemical, TR-FRET, GST-NR2E3, biotin-RetCOR. hit rate 0.12% among 320,000. Photoreceptor-specific nuclear receptor (Homo sapiens), Q9Y5X4. 1536-well. AID 2300, 2010. inhibition of corepressor binding, % at 4.78 µM;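 active = percent inhibition above the cutoff of mean plus 3 SD of all tested compounds, set per screening campaign, cut at about 20% in these data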;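 also: 0% = DMSO wells and 100% = biotin wells as full block of FRET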
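system = GST-tagged NR2E3 plus biotinylated RetCOR corepressor | input = 1.35 nM GST-NR2E3 | also added = 7 nM biotin-RetCOR | schedule = 5 h incubation at 4 °C | measured by = TR-FRET with europium anti-GST and streptavidin-D2, 340 nm excitation | read-out = percent loss of FRET ratio relative to control wells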
PG9 binder: binders of HIV-1 gp120 antibody PG9, primary screen, biochemical, TR-FRET | hit rate 0.43% among 360,000 | HIV-1 gp120 / PG9 antibody interaction | AID 624416, 2012 | inhibition, % at 6.7 µM | TR-FRET gp120-PG9 antibody binding; in the data active = inhibition above about 8.5%
Rev-erbA mod: modulators of Rev-erb alpha DNA binding, primary screen, biochemical, FITC-DNA, fluorescence polarization, uHTS | AID 1259318, 2017 | Nuclear receptor subfamily 1 group D member 1 (Homo sapiens), P20393 | hit rate 0.79% among 370,000 | Rev-erbα–FITC-DNA binding, 90 min | activity, % at 10 µM;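 active = activity above about 14%, limit read from the data; passing the limit was not always enough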;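 also: 0% = DMSO wells with 35 nM protein and 100% = DMSO wells with 750 nM protein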
Target sequence (P20393 whole entry, looked up): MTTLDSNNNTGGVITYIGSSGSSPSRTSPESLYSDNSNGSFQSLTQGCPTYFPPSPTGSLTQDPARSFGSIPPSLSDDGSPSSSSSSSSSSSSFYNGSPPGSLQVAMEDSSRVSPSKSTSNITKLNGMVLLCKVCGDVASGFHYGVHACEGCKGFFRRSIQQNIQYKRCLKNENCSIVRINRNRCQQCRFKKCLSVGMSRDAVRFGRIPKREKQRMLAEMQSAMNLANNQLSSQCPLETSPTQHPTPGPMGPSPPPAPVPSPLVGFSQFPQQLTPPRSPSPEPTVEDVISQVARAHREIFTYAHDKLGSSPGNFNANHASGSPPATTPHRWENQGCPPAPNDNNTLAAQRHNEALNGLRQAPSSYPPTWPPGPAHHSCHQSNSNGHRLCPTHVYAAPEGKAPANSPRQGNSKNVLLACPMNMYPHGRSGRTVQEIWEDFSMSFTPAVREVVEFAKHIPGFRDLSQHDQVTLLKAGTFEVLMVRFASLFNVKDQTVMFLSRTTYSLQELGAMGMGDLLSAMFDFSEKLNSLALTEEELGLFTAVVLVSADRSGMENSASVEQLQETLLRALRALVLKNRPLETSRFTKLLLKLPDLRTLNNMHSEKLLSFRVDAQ
PG9 bind confirm: binders of anti-gp120 antibody PG9, confirmation, biochemical, TR-FRET; shares compounds with PG9 binder; inhibition, % at 6.7 µM; AID 651571, 2012; TR-FRET PG9 antibody binding; hit rate 90% among 1,500; in the data active = inhibition above about 9%
PGV04 Ab binding: binders of control antibody PGV04, counter-screen for PG9 antibody binder project, biochemical, TR-FRET, distinct HIV envelope site | shares compounds with PG9 binder | TR-FRET PGV04 antibody-gp120 binding | inhibition, % at 6.7 µM | hit rate 95% among 1,500 | AID 651604, 2012; in the data active = inhibition above about 9.5%
PG9 bind DR: small-molecule binders of antibody PG9, dose response, biochemical, TR-FRET, HIV-1 gp120 antibody; IC50, µM; TR-FRET PG9 antibody-gp120 binding inhibition; 95 tested, under 10 active; shares compounds with PG9 binder; in the data active = IC50 below about 10 µM
PGV04 DR counter: binders of control antibody PGV04, dose response, counter-screen for PG9 antibody binder project, biochemical, TR-FRET, distinct HIV envelope site. TR-FRET binding to control antibody PGV04. AID 651937, 2012. hit rate 20% among 95. shares compounds with PG9 binder. IC50, µM
PG126 binding DR: binders of control antibody PG126, dose response, counter-screen for PG9 antibody binder project, biochemical, TR-FRET, distinct HIV envelope site | hit rate 20% among 95 | shares compounds with PG9 binder | IC50, µM | TR-FRET binding to antibody PG126, counterscreen | AID 651939, 2012
* = called active by the depositor; / = no result given. An excerpt weighted towards active compounds, which were near 1.5% of everything screened. Rule as the data show it, unless noted: active = IC50 below about 9 µM; inactive = the rest.

SMILES | NR2E3 ag-1 | NR2E3 ag-2 | PG9 binder | Rev-erbA mod | PG9 bind confirm | PGV04 Ab binding | others
CCOC(=O)N1CCN(C(=O)CCCCCn2c(=S)[nH]c3cc4c(cc3c2=O)OCO4)CC1 | -28 | 4 | 8.7* | 1 | 3 | 16*
CCC[C@@H]1C[C@@H](C(=O)N[C@@H]([C@H]2O[C@H](SC)[C@H](OP(=O)(O)O)[C@@H](O)[C@H]2O)[C@H](C)Cl)N(C)C1 | / | / | / | -6 | / | /
Cc1ccc(C(=O)C2=C(O)C(=O)N(CCCN3CCOCC3)C23C(=O)N(C)c2ccccc23)o1 (stereo not given) | 5 | 8 | 9.1* | -5 | 19* | 23*
COc1ccc(C#CCN(Cc2ccc(OC)cc2OC)C(N)=NC(=O)CCc2ccccc2)cc1 | / | / | / | 3 | / | /
CCN(c1ccc(NC(=O)COC(=O)c2cc3ccccc3oc2=O)cc1)C(C)C | -26 | 7 | -3 | 0 | / | /
CC(=O)c1c(C)[nH]c(C(=O)Nc2ccc(C)cc2Br)c1C | -138 | 1 | 10* | 0 | 8 | 11*
CC1(C)Cc2c(c(N3CCOCC3)nc3sc4c(NCCN5CCOCC5)nnnc4c23)CS1 | -1 | 2 | -1 | 4 | / | /
Cc1sc2nc(-c3ccco3)oc(=O)c2c1C | -1 | 4 | 4 | 3 | / | /
COc1ccc(S[C@]2(C(=O)N3CCCC3)CC(=O)N(c3ccccc3OC)[C@@H]2c2ccc(OC)cc2)cc1 | / | / | / | -4 | / | /
CCOC(=O)CSC1=NC(=O)CS1 | 4 | 0 | -2 | -4 | / | /
COC(=O)C1CN(Cc2ccc(OC)cc2)CCS(=O)(=O)N1Cc1cn(Cc2ccccc2)nn1 (stereo not given) | / | / | / | 0 | / | /
COc1cc(Cl)ccc1OC1(C)CCN(Cc2cccc(OC)c2OC)C1 (stereo not given) | -27 | / | -1 | 5 | / | /
COc1cc(CN(C2CCCCC2C)S(=O)(=O)c2ccc(S(=O)(=O)NC3CC3)cc2)cc(OC)c1OC (stereo not given) | -2 | 0 | 11* | -2 | 7 | 6 | PG9 bind DR=>67;PGV04 DR counter=>67;PG126 binding DR=>67
CCCN1C(=O)C2(C(C(=O)c3ccc(C)o3)=C(O)C(=O)N2CCCOC)c2ccccc21 (stereo not given) | 12 | 6 | 9.2* | 0 | 18* | 22*
COc1ccc2cc(Br)ccc2c1CC(=O)NC(C)C | 10 | 6 | 11* | -4 | 12* | 16*
NC(=O)C1CCN(c2ccc(S(=O)(=O)N3CCC(Cc4ccccc4)CC3)cn2)CC1 | -21 | 1 | 14* | 1 | 24* | 34*
COC(=O)[C@H]1C[C@]2(C(/C=C(\C)CCC=C(C)C)S(=O)(=O)c3ccccc3)c3ccccc3N[C@H]2N1 (stereo not given in full) | / | / | / | -4 | / | /
COC(=O)c1cc(Br)c(=O)n(-c2ccccn2)c1 | 22 | 0 | 1 | -1 | / | /
Cc1ccc(CNC(=O)Cn2nnc(C(=O)Nc3cccc(C)c3C)c2N)cc1 | -43 | 2 | 3 | -3 | / | /
O=S1(=O)c2ccc(N3CCCC3)cc2Oc2ccccc2CN1Cc1cn(Cc2cccc(C(F)(F)F)c2)nn1 | / | / | / | 4 | / | /
CCOc1ccc(N2CC(NC(=O)c3ccc4ccccc4c3)CC2=O)cc1 (stereo not given) | -23 | -2 | 12* | 16 | 12* | 23*
COc1cccc(N2CCN(c3ccc4nnc(CCC(=O)Nc5ccc(F)cc5)n4n3)CC2)c1 | -4 | 0 | -1 | 3 | / | /
CN(CCOc1ccccc1)C(=O)C1CCC(=O)N(CCN2CCOCC2)C1 (stereo not given) | -23 | 5 | 0 | -6 | / | /
O=C(CSc1nnc2ccccn12)Nc1cccc(-c2nc3ccccc3s2)c1 | -128 | 1 | 8.9* | 20 | 13* | 25*
CC1=C(C#N)C(c2ccccc2)C2=C(N1)c1ccccc1C2=O (stereo not given) | -7 | -1 | 0 | -3 | / | /
SMILES | NR2E3 ag-1 | NR2E3 ag-2 | PG9 binder | Rev-erbA mod | PG9 bind confirm | PGV04 Ab binding | others
CCOC(=O)CC(=O)CSc1nc(N)c(C#N)c(-c2ccc(F)cc2)c1C#N | -7 | 2 | 0 | -5 | / | /
CC(=O)c1ccc(N2CCN(C(=S)Nc3cc(C)ccc3C)CC2)cc1 | -19 | -1 | 12* | 8 | 8.8* | 15*
CNC(=O)c1cc(S(=O)(=O)NCc2ccncc2)ccc1OC | -14 | 0 | -1 | 3 | / | /
CCC(C)(C)NC(=S)Nc1ccc(-c2nc3ccc(C)cc3s2)cc1 | -139 | 3 | 11* | -5 | 10* | 24*
COc1ccc(C2CCCN2C(=O)Nc2ccccc2)cc1OC (stereo not given) | -28 | 3 | 13* | 0 | 5 | 7
CC1(C(=O)NS(=O)(=O)c2cccc(F)c2)CCN1C(=O)C1CCCCC1 (stereo not given) | -40 | / | 2 | -7 | / | /
O=C(Cn1nnc2c(cnn2-c2ccc(F)cc2)c1=O)Nc1ccccc1C(F)(F)F | -3 | 2 | 11* | 17 | 14* | 20*
COC(=O)C1CN(Cc2ccc(Cl)cc2)CCS(=O)(=O)N1Cc1cn(Cc2ccc(C)cc2)nn1 (stereo not given) | / | / | / | -6 | / | /
CCC1(C)Cc2ccccc2-c2nc(SC)[nH]c(=O)c21 (stereo not given) | -26 | 0 | 13* | 1 | 9.4* | 9 | PG9 bind DR=>67;PGV04 DR counter=>67;PG126 binding DR=>67
CCOC(=O)c1sc(=NC(=O)c2ccccc2Br)n(C)c1C | -159 | 3 | 15* | 8 | 22* | 44*
CC(=O)N1CCCc2cc(S(=O)(=O)Nc3cccc(C)c3C)ccc21 | 36 | 1 | -1 | 0 | / | /
O=C(NCCc1nc2ccccc2n1CCOc1ccc2cccnc2c1)C1CCCCC1 | / | / | / | -7 | / | /
CCOC(=O)c1ccc(Nc2ncnc3ccc(C)cc23)cc1 | -31 | 4 | 8.9* | 7 | 14* | 22*
O=C(COc1ncnc2cc([N+](=O)[O-])ccc12)N(CCc1ccccc1)Cc1ccccc1 | -8 | 6 | 16* | 1 | 26* | 41*
